We go through 9 compounds from ChEMBL document CHEMBL1130231, “Betidamino acid scan of the GnRH antagonist acyline” (J Med Chem, 1997).

pIC50: −log10 of the molar value.

This assay has as its target T1, Gonadotropin-releasing hormone receptor (Rattus norvegicus, UniProt P30969).
T1 sequence (P30969 whole entry): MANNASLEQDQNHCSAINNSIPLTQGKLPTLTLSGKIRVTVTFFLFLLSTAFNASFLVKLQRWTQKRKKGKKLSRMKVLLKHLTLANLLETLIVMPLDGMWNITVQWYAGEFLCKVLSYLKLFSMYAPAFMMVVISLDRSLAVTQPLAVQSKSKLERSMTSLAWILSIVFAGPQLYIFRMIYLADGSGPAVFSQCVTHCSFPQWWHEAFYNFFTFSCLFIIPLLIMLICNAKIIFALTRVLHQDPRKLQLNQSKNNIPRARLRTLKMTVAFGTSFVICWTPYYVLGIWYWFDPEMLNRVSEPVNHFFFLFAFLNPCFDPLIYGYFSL
The experiment in a line: Inhibition of binding of radiolabeled histrelin to Gonadotropin-releasing hormone receptor (GnRHr) in rat pituitary gland membranes. In kind it is cell membranes, Membrane. The procedure, abridged: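 Rat anterior pituitary membranes (male and female glands equal numbers), homogenized in 0.32 M sucrose/aprotinin, 4000g pellet, diluted 15-fold in 10 mM Hepes, 0.2% BSA, pH 7.6. Filtration onto PEI-treated glass filters, scintillation counting. IC50 in nM, duplicate, n = 1.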
The pIC50 is the negative decadic logarithm of the IC50, by convention in mol/L. A low value points to a high IC50. `CC(=O)Nc1ccc(C[C@H](NC(=O)[C@H](CO)NC(=O)[C@@H](Cc2cccnc2)NC(=O)[C@@H](Cc2ccc(Cl)cc2)NC(=O)[C@@H](Cc2ccc3ccccc3c2)NC(C)=O)C(=O)N[C@H](C(=O)N[C@@H](CC(C)C)C(=O)N[C@@H](CCCCNC(C)C)C(=O)N2CCC[C@H]2C(=O)N[C@H](C)C(N)=O)N(C)C(=O)c2ccc(NC(C)=O)cc2)cc1` (mixture of isomers): the pIC50 is 8.28.

As for `CC(=O)Nc1ccc(C[C@H](NC(=O)[C@H](CO)NC(=O)[C@@H](NC(=O)c2ccncc2)NC(=O)[C@@H](Cc2ccc(Cl)cc2)NC(=O)[C@@H](Cc2ccc3ccccc3c2)NC(C)=O)C(=O)N[C@H](Cc2ccc(NC(C)=O)cc2)C(=O)N[C@@H](CC(C)C)C(=O)N[C@@H](CCCCNC(C)C)C(=O)N2CCC[C@H]2C(=O)N[C@H](C)C(N)=O)cc1` (single isomer, unassigned), the negative logarithm of the IC50 (pIC50) is 8.85.

As to `CC(=O)Nc1ccc(C[C@H](NC(=O)[C@H](CO)NC(=O)[C@H](Cc2cccnc2)NC(=O)[C@@H](Cc2ccc(Cl)cc2)NC(=O)[C@@H](Cc2ccc3ccccc3c2)NC(C)=O)C(=O)N[C@H](Cc2ccc(NC(C)=O)cc2)C(=O)N[C@@H](CC(C)C)C(=O)N[C@@H](CCCCNC(C)C)C(=O)N2CCC[C@H]2C(=O)N[C@H](C)C(N)=O)cc1`, the negative-log IC50 (pIC50) is 9.64.

`CC(=O)Nc1ccc(C[C@H](NC(=O)[C@H](CO)NC(=O)[C@@H](Cc2cccnc2)NC(=O)[C@H](NC(=O)c2cnccn2)NC(=O)[C@@H](Cc2ccc3ccccc3c2)NC(C)=O)C(=O)N[C@H](Cc2ccc(NC(C)=O)cc2)C(=O)N[C@@H](CC(C)C)C(=O)N[C@@H](CCCCNC(C)C)C(=O)N2CCC[C@H]2C(=O)N[C@H](C)C(N)=O)cc1` (single isomer, unassigned): the pIC50 was 5.77.

Turning to `CC(=O)Nc1ccc(C[C@H](NC(=O)[C@H](CO)NC(=O)[C@@H](Cc2cccnc2)NC(=O)[C@@H](Cc2ccc(Cl)cc2)NC(=O)[C@@H](Cc2ccc3ccccc3c2)NC(C)=O)C(=O)N[C@H](Cc2ccc(NC(C)=O)cc2)C(=O)N[C@H](C(=O)N[C@@H](CCCCNC(C)C)C(=O)N2CCC[C@H]2C(=O)N[C@H](C)C(N)=O)N(C)C(C)=O)cc1`, the negative-log IC50 (pIC50) is 8.77.

In turn, `CC(=O)Nc1ccc(C[C@H](NC(=O)[C@H](CO)NC(=O)[C@@H](Cc2cccnc2)NC(=O)[C@@H](Cc2ccc(Cl)cc2)NC(=O)[C@@H](Cc2ccc3ccccc3c2)NC(C)=O)C(=O)N[C@H](Cc2ccc(NC(C)=O)cc2)C(=O)N[C@@H](CC(C)C)C(=O)N[C@@H](CCCCNC(C)C)C(=O)N2CCC[C@H]2C(=O)N[C@H](C(N)=O)N(C)C=O)cc1` showed a negative logarithm of the IC50 (pIC50) of 9.17.

`CC(=O)Nc1ccc(C[C@H](NC(=O)[C@H](NC(=O)[C@@H](Cc2cccnc2)NC(=O)[C@@H](Cc2ccc(Cl)cc2)NC(=O)[C@@H](Cc2ccc3ccccc3c2)NC(C)=O)N(C)C=O)C(=O)N[C@H](Cc2ccc(NC(C)=O)cc2)C(=O)N[C@@H](CC(C)C)C(=O)N[C@@H](CCCCNC(C)C)C(=O)N2CCC[C@H]2C(=O)N[C@H](C)C(N)=O)cc1` (single isomer, unassigned): the negative-log IC50 (pIC50) was 9.05.

In turn, `CC(=O)Nc1ccc(C[C@@H](NC(=O)[C@H](NC(=O)c2ccc(O)cc2)NC(=O)[C@H](CO)NC(=O)[C@@H](Cc2cccnc2)NC(=O)[C@@H](Cc2ccc(Cl)cc2)NC(=O)[C@@H](Cc2ccc3ccccc3c2)NC(C)=O)C(=O)N[C@@H](CC(C)C)C(=O)N[C@@H](CCCCNC(C)C)C(=O)N2CCC[C@H]2C(=O)N[C@H](C)C(N)=O)cc1` gave a pIC50 of 9.52.

In turn, `CC(=O)Nc1ccc(C[C@H](NC(=O)[C@H](CO)NC(=O)[C@@H](Cc2cccnc2)NC(=O)[C@@H](Cc2ccc(Cl)cc2)NC(=O)[C@H](NC(C)=O)N(C)C(=O)c2ccc3ccccc3c2)C(=O)N[C@H](Cc2ccc(NC(C)=O)cc2)C(=O)N[C@@H](CC(C)C)C(=O)N[C@@H](CCCCNC(C)C)C(=O)N2CCC[C@H]2C(=O)N[C@H](C)C(N)=O)cc1` gave a negative logarithm of the IC50 (pIC50) of 8.04.
